What was measured:
[1] = Cytotoxicity against human HGF cells after 24 hrs; format: cell-based; settings: for CC50: hgf, 24 h
Summary of the method: (§1)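 Cells (HGF gingival fibroblasts, HPC pulp cells, HPLF periodontal ligament fibroblasts, HSC-2 and HSC-4 squamous carcinoma, HL-60 promyelocytic leukemia) were exposed to graded concentrations for 24 h, up to a maximum of 400 μM. CC50 is the concentration reducing viable cell number by 50%, taken from dose–response curves. Values are from duplicate determinations differing by less than 5%.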

[2] = Cytotoxicity against human HPC cells after 24 hrs; format: cell-based; settings: for CC50: hpc, 24 h; summary of the method: as §1
[3] = Cytotoxicity against human HPLF cells after 24 hrs; format: cell-based; settings: for CC50: hplf, 24 h; summary of the method: as §1
HSC-2 [4] = test: Cytotoxicity against human HSC2 cells after 24 hrs; format: functional; settings: HSC-2, 24 h; summary of the method: as §1
HSC-2 [5] = test: Selectivity index, ratio of CC50 for human normal cells to CC50 for human HSC2 cells; format: functional
Summary of the method: (§2)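 The index is the average CC50 toward the three normal cell types (HGF, HPC, HPLF) divided by the CC50 toward the indicated malignant line.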

HSC-4 [6] = test: Cytotoxicity against human HSC4 cells after 24 hrs; format: functional; settings: HSC-4, 24 h; summary of the method: as §1
HSC-4 [7] = test: Selectivity index, ratio of CC50 for human normal cells to CC50 for human HSC4 cells; format: functional; summary of the method: as §2
HL-60 [8] = test: Cytotoxicity against human HL60 cells after 24 hrs; format: functional; settings: HL-60, 24 h; summary of the method: as §1
HL-60 [9] = test: Selectivity index, ratio of CC50 for human normal cells to CC50 for human HL60 cells; format: functional; summary of the method: as §2
[10] = Partition coefficient, log P of the compound; format: physicochemical; settings: octanol/water
Mus musculus [11] = test: Toxicity in mouse assessed as induction of mortality at 30 to 300 mg/kg, ip; format: organism-based; set-up: dose 30-300 mg/kg, route intraperitoneal; settings: in vivo
Mus musculus [12] = test: Neurotoxicity in mouse assessed at 30 to 300 mg/kg, ip after 0.5 hrs; format: toxicity, organism-based; set-up: dose 30-300 mg/kg, route intraperitoneal; settings: in vivo
Summary of the method: (§3)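 Mice received 30, 100 or 300 mg/kg intraperitoneally and were examined at 0.5 and 4 h for mortality and neurological deficit, following NINDS screening protocols. Results were recorded as the number of mice showing a deficit over the number treated per dose.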

Mus musculus [13] = test: Neurotoxicity in mouse assessed at 30 to 300 mg/kg, ip after 4 hrs; format: toxicity, organism-based; set-up: dose 30-300 mg/kg, route intraperitoneal; settings: in vivo; summary of the method: as §3

Row | SMILES | CC50 at 24 h ([1]; HGF cells) [µM] | CC50 at 24 h ([2]; HPC cells) [µM] | CC50 at 24 h ([3]; HPLF cells) [µM] | CC50 (HSC-2 [4]) [µM] | Selectivity Index (HSC-2 [5]) | CC50 (HSC-4 [6]) [µM] | Selectivity Index (HSC-4 [7]) | CC50 (HL-60 [8]) [µM] | Selectivity Index (HL-60 [9]) | logP [10] | Activity (Mus musculus [11]) | Activity (Mus musculus [12]) | Activity (Mus musculus [13]) | CC50 [1] [µM] | CC50 [2] [µM] | CC50 [3] [µM]
1 | COc1ccc(/C=C2\CCC/C(=C\c3ccc([N+](=O)[O-])cc3)C2=O)cc1 | > 400 | > 400 | > 400 | > 400 | 1 | > 400 | 1 | > 400 | 1 | 4.98 | Non-toxic | Non-toxic | Non-toxic | – | – | –
2 | Cc1ccc(/C=C2\CCC/C(=C\c3ccc([N+](=O)[O-])cc3)C2=O)cc1 | – | – | – | 6.6 | >42 | 13 | >22 | 27 | >10 | 5.38 | Non-toxic | – | – | > 400 | 92 | 348
3 | O=C1CCCC/C1=C\c1cccc([N+](=O)[O-])c1 | – | – | – | 6.6 | 9.1 | 18 | 3.3 | 5.8 | 10 | – | Non-toxic | – | – | 74 | 49 | 56
4 | COc1cc(OC)c(/C=C2\CCC/C(=C\c3ccc([N+](=O)[O-])cc3)C2=O)c(OC)c1 | – | – | – | > 400 | 1 | > 400 | 1 | 11 | >36 | – | Non-toxic | Non-toxic | Non-toxic | > 400 | > 400 | > 400
5 | COc1cc(/C=C2\CCC/C(=C\c3ccccc3[N+](=O)[O-])C2=O)cc(OC)c1OC | – | – | – | 5.9 | 9 | 6.5 | 8.2 | 3 | 18 | 4.33 | Non-toxic | Non-toxic | Non-toxic | 44 | 35 | 79
6 | COc1ccc(/C=C2\CCC/C(=C\c3ccc([N+](=O)[O-])cc3)C2=O)c(OC)c1OC | – | – | – | > 400 | 1 | > 400 | 1 | > 400 | 1 | – | Non-toxic | Non-toxic | Non-toxic | > 400 | > 400 | > 400
7 | CN(C)c1ccc(/C=C2\CCC/C(=C\c3ccccc3[N+](=O)[O-])C2=O)cc1 | – | – | – | > 400 | 1 | > 400 | 1 | > 400 | 1 | 4.8 | – | – | – | > 400 | > 400 | > 400
8 | O=C1/C(=C/c2ccc(F)cc2)CCC/C1=C\c1ccc([N+](=O)[O-])cc1 | – | – | – | 19 | – | 15 | – | 32 | – | 5.09 | Non-toxic | – | – | 326 | > 400 | > 400
9 | CN(C)c1ccc(/C=C2\CCC/C(=C\c3cccc([N+](=O)[O-])c3)C2=O)cc1 | – | – | – | 32 | – | 71 | – | 30 | – | 5 | Non-toxic | – | – | > 400 | > 400 | > 400
10 | COc1ccc(/C=C2\CCC/C(=C\c3ccccc3[N+](=O)[O-])C2=O)cc1 | – | – | – | 11 | – | 24 | – | 26 | – | 4.76 | Non-toxic | Non-toxic | Non-toxic | > 400 | > 400 | 386
11 | O=C1/C(=C/c2ccc(F)cc2)CCC/C1=C\c1cccc([N+](=O)[O-])c1 | – | – | – | 2.2 | – | 2.5 | – | 1 | – | 5.07 | Non-toxic | – | – | 42 | 38 | 36
12 | CN(C)c1ccc(/C=C2\CCC/C(=C\c3ccc([N+](=O)[O-])cc3)C2=O)cc1 | – | – | – | 11 | – | > 400 | – | > 400 | – | 5.03 | Non-toxic | – | – | > 400 | > 400 | > 400
